# Only some compounds are listed: those with a hit (about 2.4% of all), similar ones and a draw of the others.
# aDG glyco act: alpha-DG glycosylation activation; Pro5-aDG cells, alpha-DG glycosylation AlphaScreen (IIH6); 0% Pro5, 100% B10-LARGE cell signal; activation, % at 10 µM; 360,000 compounds, 0.22% hits; AID 624168;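 active = activation of at least 8% versus controls, or a plate z-score of at least 8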;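 also: Pro5 are CHO cells carrying HIG-tagged alpha-DG that lacks glycosylation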
# 697 NFkB inh: inhibitors of the PMA/ionomycin-induced NF-kB reporter in 697 B cells | 697 B-cell NF-kB luciferase reporter, 16 h | inhibition, % at 4 µM | 330,000 compounds, 0.33% hits | AID 435022; in the data active = inhibition above about 35%
# NR2E3 ag-1: agonists of human nuclear receptor NR2E3; Q9Y5X4; GST-NR2E3/biotin-RetCOR TR-FRET, 1536-well; 320,000 compounds, 0.12% hits; inhibition of corepressor binding, % at 4.78 µM;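 active = percent inhibition above the cutoff of mean plus 3 SD of all tested compounds, set per screening campaign, cut at about 20% in these data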;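 also: 0% = DMSO wells and 100% = biotin wells as full block of FRET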
# Target sequence (Q9Y5X4 whole entry, looked up): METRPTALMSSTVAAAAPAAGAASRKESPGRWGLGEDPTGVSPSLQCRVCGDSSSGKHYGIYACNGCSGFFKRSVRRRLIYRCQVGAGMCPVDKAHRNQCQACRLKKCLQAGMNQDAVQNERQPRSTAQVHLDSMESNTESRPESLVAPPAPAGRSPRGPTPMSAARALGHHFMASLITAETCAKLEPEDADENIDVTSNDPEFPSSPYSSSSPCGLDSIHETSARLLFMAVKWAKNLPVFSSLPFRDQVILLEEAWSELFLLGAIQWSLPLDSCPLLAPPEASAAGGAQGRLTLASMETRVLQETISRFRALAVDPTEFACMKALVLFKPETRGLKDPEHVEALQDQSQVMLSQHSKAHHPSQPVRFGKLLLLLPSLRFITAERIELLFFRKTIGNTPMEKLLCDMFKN
#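 System: GST-tagged NR2E3 plus biotinylated RetCOR corepressor; Buffer or medium: pH 7.5 Tris-based buffer; Probe or stimulus: RetCOR corepressor, biotinylated, 7 nM; Doses: compound at 4.8 µM, single dose; Schedule: 5 h incubation at 4 °C; Technique: time-resolved FRET; Evaluation: percent inhibition of TR-FRET ratio; Replication: one well per compound, singlicate testing.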
# Jurkat NFkB inh: inhibitors of the PMA/ionomycin-induced NF-kB reporter in Jurkat cells; PMA/ionomycin-induced NF-kB luciferase reporter, luminescence; inhibition, % at 4 µM; 330,000 compounds, 0.53% hits; in the data active = inhibition above about 50%
# NR2E3 ag-2: agonists of human NR2E3 nuclear receptor | 360,000 compounds, 0.35% hits | CHO-S Gal4-NCOR/VP16-NR2E3 two-hybrid, luciferase | inhibition of corepressor binding, % at 3.98 µM;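 active = inhibition above the mean of all tested compounds plus 3 SD, cut at about 70% in these data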;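 also: 0% = DMSO with NR2E3 transfected cells and 100% = cells lacking NR2E3 construct; higher means lower luciferase signal from less NR2E3 corepressor binding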
# MPTP inh: inhibitors of mitochondrial permeability transition pore. isolated mouse mitochondria, Ca2+ swelling absorbance, 30 min. inhibition, % at 10 µM. 360,000 compounds, 1.4% hits. AID 602449;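 active = inhibition of 50% or more, scaled per plate between neutral and stimulator controls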;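 also: 0% = DMSO wells given calcium and 100% = 1 mM EGTA wells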
# MPTP counter: membrane potential counter-screen of mitochondrial pore inhibitors | inhibition, % at 10 µM | isolated mitochondria, Rhodamine 123 fluorescence | 5,000 compounds, 78% hits | shares compounds with MPTP inh; in the data active = inhibition above about 22%;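 also: 0% = DMSO vehicle and 100% = positive control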
# MPTP swell DR: MPTP inhibition, dose response swelling confirmation; shares compounds with MPTP inh; isolated mitochondria swelling, absorbance; IC50, µM; 780 compounds, 58% hits; AID 651561; in the data active = IC50 below about 20 µM
# MPTP cs DR: active in counter-screen for permeability transition pore inhibitors; shares compounds with MPTP inh; 780 compounds, 49% hits; IC50, µM; AID 651564; isolated mitochondria counterscreen, fluorescence read-out; in the data active = IC50 below about 80 µM
# Numbers without * were called inactive; i = inactive; . = no result shown.
SMILES,aDG glyco act,697 NFkB inh,NR2E3 ag-1,Jurkat NFkB inh,NR2E3 ag-2,MPTP inh,MPTP counter,others
COc1ccc(N2CCN(c3ncnc4c3cnn4-c3ccc(C)cc3C)CC2)cc1,1.9,-14.6,2.0,36.9,-1.1,10.0,.,
Cc1cc(C)c2nc(N(CCCN(C)C)C(=O)c3ccc4c(c3)OCCO4)sc2c1,1.0,-18.7,-4.7,8.2,-21.3,88.7*,-18.2,
O=C(Nc1cccc(F)c1)C1CCCCC1,0.1,10.8,1.5,1.8,-2.3,-0.7,.,
CCC(NS(=O)(=O)c1cn(C)nc1C)c1ccccc1 (stereo unspecified),0.0,-14.7,3.4,-12.7,-20.0,-0.8,.,
CC(C)c1ccc(COc2ccc(C(=O)N3CCOCC3)cc2)cc1,3.7,-31.9,2.8,-17.6,24.5,67.4*,49.0*,
CN(NS(=O)(=O)c1ccc(Br)cc1)c1nc(C(F)(F)F)nc2ccccc12,0.4,-9.0,2.5,-11.4,-13.8,73.2*,86.4*,
CCOC(=O)c1sc(=S)n(C)c1NC(=O)c1ccc(OC)cc1,0.0,-1.9,-1.3,0.8,-2.4,5.0,.,
O=C(NCCN1C(=O)S/C(=C\c2ccc(Cl)c(Cl)c2)C1=O)c1ccc2c(c1)C(=O)N(Cc1ccncc1)C2=O,-0.2,-29.4,0.1,5.5,-2.2,56.2*,20.5*,
CN(CC(=O)Nc1ccccc1Cl)C(=O)c1ccccc1Sc1ccccc1C#N,0.1,3.0,-4.1,-4.8,20.2,0.5,.,
CCOC(=O)c1c(C)[nH]c(C(=O)OCC(=O)NC(C)(C)C)c1C,0.2,-4.3,-1.1,10.1,1.2,-1.1,.,
O=C(Nc1ccc(Br)c(C(F)(F)F)c1)c1ccc(C(F)(F)F)cc1,0.1,-48.8,-1.1,-24.2,-8.1,82.8*,86.5*,
O=C1c2ccccc2C(=O)c2[nH]cnc21,0.9,.,.,.,-4.6,0.3,.,
Cc1cccnc1C(NC(=O)C1CCN(Cc2ccc(Oc3ccccc3)cc2)CC1)c1ccc(F)cc1 (stereo unspecified),0.2,.,.,.,-1.3,5.3,.,
Cc1ccc(F)c(S(=O)(=O)NC(=O)C2(C)CCN2C(=O)Cc2cc(F)ccc2F)c1 (stereo unspecified),-0.4,.,.,.,-10.7,2.4,.,
COC(=O)c1ccc(NC(=O)N2CCCC(C(=O)c3ccccc3OC)C2)cc1 (stereo unspecified),0.0,-22.2,2.0,6.9,-8.2,69.6*,75.4*,
CC(C)(C)C(=O)NC(=S)NNC(=O)c1ccc(Cl)cc1Cl,0.1,-4.0,0.0,-3.4,18.4,75.6*,-4.8,
N#Cc1ccc(C2=NC(C(F)(F)F)(C(F)(F)F)c3c(n(Cc4ccco4)c(=O)[nH]c3=O)N2)cc1,-0.4,-0.3,-0.2,4.5,-25.0,83.9*,84.2*,
CCOCCCNCc1cn(-c2ccc(F)cc2F)nc1-c1ccccc1C,0.3,5.7,-7.0,0.0,-6.4,57.8*,-1.7,MPTP swell DR=14.6*;MPTP cs DR=60.4*
O=C(NCc1cccc(OC(F)(F)F)c1)c1cccc2c1C(=O)c1ccc(-c3ccc(F)cc3OCc3ccccc3)cc1S2(=O)=O,-0.5,-32.5,.,-8.3,2.5,1.4,.,
COc1ccc(S[C@@H](CCN2CC[C@H](NC(=O)OCc3ccccc3)CCC2=O)c2ccccc2)cc1,1.3,-24.2,.,-3.2,37.4,0.4,.,
COc1ccc(OC)c(CNC(=O)c2[nH]c(C(F)(F)F)nc2-c2ccccc2)c1,3.1,.,.,.,16.2,-1.2,.,
O=[N+]([O-])c1cccc(/C=N\N=C2c3ccccc3-c3ccccc32)c1O,-0.4,-7.5,0.4,-1.6,2.4,103.7*,6.7,
CC(=O)CSc1ccc(-c2nc3cc(C)c(C)cc3[nH]2)cn1,-0.2,-58.2,4.1,-16.5,6.6,-2.2,.,
COc1cccc(S(=O)(=O)NCc2ccc(C(=O)Nc3ccc(Cl)cc3)cc2)c1,0.4,6.0,1.9,2.5,-0.2,1.0,.,
O=C(CCc1ccc(S(=O)(=O)NCCc2ccccc2)cc1)N1CCN(Cc2ccc3c(c2)OCO3)CC1,0.0,-33.0,2.4,11.2,47.4,54.5*,23.9*,
SMILES,aDG glyco act,697 NFkB inh,NR2E3 ag-1,Jurkat NFkB inh,NR2E3 ag-2,MPTP inh,MPTP counter,others
O=C(/C=C/c1ccccc1)NC(NC(=S)Nc1cccc(Cl)c1)C(Cl)(Cl)Cl (stereo unspecified),1.6,-26.5,1.4,-6.7,3.7,93.4*,84.2*,
N#CC1=C(N)NC(SCC(=O)c2ccc(Br)cc2)=C(C#N)C12CCCCC2,0.8,16.4,-1.2,-7.2,-4.5,90.0*,80.4*,
Cc1ccc(SCC(=O)Nc2cc(S(=O)(=O)N3CCCCC3)ccc2C)cc1,0.5,-14.4,.,-11.1,1.6,-0.2,.,
CCCCN1/C(=C/c2cccc[n+]2C)Sc2cc(NC(C)=O)ccc21,-0.1,5.8,-2.6,-8.7,-15.8,-0.5,.,
Cc1ccc(NC(=O)Nc2nc3ccc(S(C)(=O)=O)cc3s2)cc1,1.0,-3.2,.,-15.7,8.8,64.8*,70.3*,
O=[N+]([O-])c1ccc(N2CCN(Cc3ccccc3)CC2)c2c1no[n+]2[O-],-0.5,.,.,.,46.8,98.5*,12.2,
Cc1cc(C)c2nc(N(CCCN(C)C)C(=O)C3=COCCO3)sc2c1,2.5,4.7,1.1,7.8,-7.7,61.3*,-15.7,MPTP swell DR=11.8*;MPTP cs DR=>80
CCc1ccccc1NC(=O)Nc1cc(F)ccc1F,1.1,-8.3,-2.1,-4.2,2.8,57.7*,87.6*,
CCOC(=O)c1sc(=S)n(C)c1NC(=O)c1ccc(C(C)(C)C)cc1,0.1,-21.0,1.5,-3.8,8.1,75.0*,88.5*,
O=C(Nc1ccc(Cl)cc1)Nc1nnc(SCc2ccc(Cl)cc2)s1,-0.2,-40.4,1.0,-9.6,-11.1,85.4*,24.4*,
Nc1c(C(=O)Nc2ccc(Cl)c(C(=O)O)c2)sc2nc3c(cc12)CCCC3,-0.1,15.8,1.9,13.4,-40.4,-0.9,.,
Cc1ccc(C)c(NC(=S)NC(NC(=O)/C=C/c2ccccc2)C(Cl)(Cl)Cl)c1 (stereo unspecified),0.2,8.1,-1.2,1.8,9.4,100.3*,64.9*,
CNC(=O)Nc1cc(C(F)(F)F)cc(C(F)(F)F)c1,-0.1,0.9,1.8,-14.0,5.1,63.9*,94.4*,
N#CNC(=Nc1cccc(F)c1)SCc1ccccc1F,0.8,16.3,-2.8,-11.5,-69.5,77.3*,90.9*,
O=C(COc1ccccc1)Nc1nc(-c2ccc(S(=O)(=O)N3CCOCC3)cc2)cs1,0.1,-22.7,-1.3,4.4,28.4,-2.0,.,
Cn1c(=O)c2cc(NC(=O)Cc3cccc4ccccc34)ccc2n1-c1ccccc1,0.1,.,.,.,-48.3,-0.4,.,
CCc1ccc2c(c1)cc(CN(C(=S)Nc1ccc(Cl)cc1)C1CC1)c1nnnn12,0.4,-11.7,-0.4,16.9,-7.7,146.4*,9.9,MPTP swell DR=>100;MPTP cs DR=>80
